Test results published in ChEMBL document CHEMBL1135705, “Correlation of the antibacterial activities of cationic peptide antibiotics and cationic steroid antibiotics” (2002).
Converted amounts (≈) assume the structure as drawn.

Assays:
Streptococcus pyogenes = test: Antibacterial activity against Gram-positive bacteria-Streptococcus pyogenes (ATCC 19615); format: functional
[1] = Compound was evaluated for minimum hemolytic concentration; format: functional
Outline: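 Hemolysis was tested up to 200 µg/mL. Higher concentrations could not be used because of limited solubility.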

Staphylococcus aureus = test: Antibacterial activity against Gram-positive bacteria -S. aureus (ATCC 25923); format: functional
Salmonella typhimurium = test: Antibacterial activity against Gram-negative bacteria -Salmonella Typhimurium (ATCC 14028); format: functional, Salmonella enterica subsp. enterica serovar Typhimurium; conditions: Salmonella enterica
Escherichia coli = test: Antibacterial activity against Gram-negative bacteria- Escherichia coli (ATCC 25922); format: functional

| MIC (Streptococcus pyogenes) | MIC (Staphylococcus aureus) | MIC (Salmonella typhimurium) | MIC (Escherichia coli) | SMILES | MHC [1] |
| --- | --- | --- | --- | --- | --- |
| 1.6 µg/mL (≈ 2.36 µM) | 2 µg/mL (≈ 2.95 µM) | 12 µg/mL (≈ 17.7 µM) | 7.3 µg/mL (≈ 10.7 µM) | C[C@H](CCCNCCCNCCCN)[C@H]1CC[C@H]2[C@@H]3[C@H](OCCCN)CC4C[C@H](OCCCN)CC[C@]4(C)[C@H]3C[C@H](OCCCN)[C@]12C (stereo not given in full) | > 200 µg/mL |
| 4.2 µg/mL (≈ 7.42 µM) | 2 µg/mL (≈ 3.53 µM) | 43 µg/mL (≈ 76 µM) | 36 µg/mL (≈ 63.6 µM) | C[C@H](CCCO)[C@H]1CC[C@H]2[C@@H]3[C@H](OCCCN)CC4C[C@H](OCCCN)CC[C@]4(C)[C@H]3C[C@H](OCCCN)[C@]12C (stereo not given in full) | 100 µg/mL |
| 3 µg/mL (≈ 4.42 µM) | 4.6 µg/mL (≈ 6.77 µM) | 25 µg/mL (≈ 36.8 µM) | 6.6 µg/mL (≈ 9.72 µM) | C[C@H](CCCN(CCCN)CCCN)[C@H]1CC[C@H]2[C@@H]3[C@H](OCCCN)CC4C[C@H](OCCCN)CC[C@]4(C)[C@H]3C[C@H](OCCCN)[C@]12C (stereo not given in full) | > 200 µg/mL |
